Shown are actives, neighbours in structure and some others; about 1.4% of the full set was active somewhere.
Neddylation inh – inhibitors of cullin neddylation, primary screen, biochemical, TR-FRET, uHTS, NAE and Ubc12 | NEDD8-conjugating enzyme Ubc12 (Homo sapiens) + NEDD8-activating enzyme E1 regulatory … | inhibition, % at 25 µM | 0.58% of 360,000 active | AID 651699, 2012; in the data active = inhibition above about 36%
UBC9 SUMO inh – inhibitors of in vitro SUMOylation cascade, primary screen, biochemical, HTRF, uHTS; SUMO-conjugating enzyme UBC9 (Homo sapiens), P63279; HTRF SUMOylation assay, SAE1/SAE2 + UBC9; inhibition, % at 35 µM; 0.36% of 290,000 active; in the data active = inhibition above about 50%, passing the limit was not always enough
Target sequence (P63279 whole entry, looked up): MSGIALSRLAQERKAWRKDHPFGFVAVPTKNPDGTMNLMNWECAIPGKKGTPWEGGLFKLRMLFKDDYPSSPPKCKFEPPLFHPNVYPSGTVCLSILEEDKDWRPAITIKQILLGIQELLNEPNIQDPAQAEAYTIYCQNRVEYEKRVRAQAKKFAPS
UCH37 inh – inhibitors of human UCH37 deubiquitinase, primary screen, biochemical, Ub-AMC cleavage, fluorescence. Ubiquitin carboxyl-terminal hydrolase isozyme L5 (Homo sapiens), Q9Y5K5. purified proteasome/UCH37. inhibition, % (concentration not given with the values). 0.33% of 330,000 active;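 active = mean inhibition over replicate wells above about 20%, limit read from the data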;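 note: 0% = compound-free wells with enzyme and 100% = wells lacking proteasome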
Target sequence (Q9Y5K5 whole entry, looked up): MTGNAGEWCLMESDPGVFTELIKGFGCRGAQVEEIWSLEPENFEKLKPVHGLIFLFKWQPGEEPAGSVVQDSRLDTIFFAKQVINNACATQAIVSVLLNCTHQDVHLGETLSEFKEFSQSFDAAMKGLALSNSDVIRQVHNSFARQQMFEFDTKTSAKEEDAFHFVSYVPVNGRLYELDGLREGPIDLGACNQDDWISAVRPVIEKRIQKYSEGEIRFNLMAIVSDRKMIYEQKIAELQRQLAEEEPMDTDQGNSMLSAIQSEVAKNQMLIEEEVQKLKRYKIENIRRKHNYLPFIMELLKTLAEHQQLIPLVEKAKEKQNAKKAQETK
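Test system – human UCH37 enzyme supplied as purified proteasome complex · Incubation – 30 min preincubation with enzyme, 25 min cleavage at room temperature · Detection – AMC fluorescence from Ub-AMC cleavage, excitation 355 nm, emission 460 nm · Benchmarks – no-proteasome wells (full inhibition) and compound-free wells (no inhibition)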
CTSL1 counter – Fasciola hepatica cathepsin L1 inhibitors, primary screen, counter-screen for PFM18AAP inhibitor project, biochemical, QFRET, fluorogenic peptide substrate. inhibition, % at 5.96 µM. AID 1906, 2009. 0.49% of 300,000 active. recombinant F. hepatica cathepsin L1, Z-Leu-Arg-MCA fluorescence;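 active = inhibition above the mean of all tested compounds plus 3 SD, set per screening campaign, cut at about 17% in these data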;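 note: 0% = plate median of test compound wells and 100% = 1 µM Z-Phe-Ala-diazomethylketone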
Neddyl conf – blockade of NEDD8 conjugation to cullin – biochemical, TR-FRET, single concentration, confirmation; shares compounds with Neddylation inh; TR-FRET cullin neddylation biochemical assay; calls only at 25 µM; 13% of 1,800 active; AID 652217, 2013; in the data active = inhibition above about 40%;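 note: neddylation substrate is the cullin 1 ring ligase complex with SKP2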
* hit, by the source's call; i = inactive; ? = inconclusive; . = no result given; + = active, no number; ! = repeats disagree.

SMILES	Neddylation inh	UBC9 SUMO inh	UCH37 inh	CTSL1 counter	Neddyl conf
CCn1c(=O)c(-c2ccccc2)c(O)c2ccccc21	40.9*	11.2	1.3	-0.8	+
Cc1ccc2c(c1)c1c3n2CCN(C(=O)C2CC2)C3CCC1 (stereo not given)	44.8*	13.2	-20.7	-2.9	i
CCOC(=O)C1=NN(c2ccc(C)cc2)CC1C(=O)OC (stereo not given)	38.6*	22.1	-20.1	0.0	i
CN1C=CC2=C(C#N)C(N)C(C#N)(C#N)C(c3ccccc3)C2C1 (stereo not given)	43.5*	14.5	-12.1	-1.2	i
COC(=O)c1cc(COc2ccc3ccc(=O)oc3c2)c(C)o1	56.4*	-7.4	-37.1	4.5	+
Cc1cc(C(=O)N/N=C/c2ccc(-c3ccccc3Cl)o2)n[nH]1	35.4	13.8	.	0.5	.
CN(C)CCCCCCCCCCC(=O)C=NO	.	.	1.4	.	.
COC(=O)C1CC(=O)N(c2ccc(C)cc2)C1 (stereo not given)	1.9	14.6	4.3	-2.8	.
CC(CCc1ccccc1)NC(=O)c1ccc(Cl)nc1 (stereo not given)	-0.1	8.5	5.6	16.7*	.
Nc1ccc(C(=O)N/N=C/c2cn(Cc3ccc(F)cc3)c3ccccc23)cc1	35.4	-19.5	.	.	.
C/C(=N\NC(=O)c1cccc(S(=O)(=O)Nc2cccc(Cl)c2)c1)c1cccs1	43.8*	-0.6	.	2.9	i
Cc1cccn2c(=O)c(C(=O)NC3CCCCC3C)c(O)nc12 (stereo not given)	30.6	.	-28.6	2.6	.
O=C(O)C1CCN(C(=O)COc2ccc3c4c(c(=O)oc3c2)CCC4)CC1	42.2*	36.4	-56.4	1.0	i
CNC(=O)CSc1nnnn1-c1cc(C)ccc1C	-11.8	-0.6	0.1	-3.7	.
CC1CCN(C(=O)Nc2ccc3nsnc3c2)CC1	44.5*	44.3	-49.9	-1.5	+
Cc1ccc(C2=N/C(=C\c3cccnc3)C(=O)O2)cc1	4.9	9.7	-0.9	1.2	.
COc1ccc(OC)c(/C=N/Nc2cc(C)nc(N3CCOCC3)n2)c1	38.6*	0.8	.	-0.1	i
CC(C)(C)OC(=O)N[C@@H](CCCCNC(=O)OCc1ccccc1)c1nnc([C@H](CCCCNC(=O)OCc2ccccc2)NC(=O)OC(C)(C)C)o1	-10.1	-10.8	1.2	5.7	.
COc1ccc(/C(C)=N\Nc2nc(-c3ccccc3)cc(=O)[nH]2)cc1	46.2*	1.3	.	-3.5	i
CN1Cc2c(N3CCOCC3)nc3sc(C(=O)c4ccc(Br)cc4)c(N)c3c2CC1(C)C	41.2*	-10.1	.	0.8	.
Nn1c(-c2ccc(F)cc2)nc2ccccc2c1=O	1.9	8.5	-0.5	0.0	.
O=C(NCCC1=CCCCC1)C1CCN(S(=O)(=O)c2ccccc2)CC1	3.0	4.5	0.5	-3.9	.
CCOC(=O)C1CCN(C(=O)c2cc3ccc(OC)cc3[nH]2)CC1	4.5	-3.1	3.0	-3.4	.
C(=NNc1ccccc1)c1nc2ccccc2s1	.	.	0.4	.	.
CC1(C)CC(NC(=O)COc2ccc3c4c(c(=O)oc3c2)CCCC4)CC(C)(C)N1	60.2*	3.3	-31.8	2.5	.
SMILES	Neddylation inh	UBC9 SUMO inh	UCH37 inh	CTSL1 counter	Neddyl conf
Cc1sc2nc(CN(C(=O)NCc3ccccc3)C3CCCC3)[nH]c(=O)c2c1C	-0.2	-3.3	-1.1	5.7	.
CC(=NOCON=C(C)c1ccccc1)c1ccccc1	.	.	-0.6	.	.
NC(=O)NN=Cc1c(F)c(F)c(F)c(F)c1F	.	.	3.1	.	.
S=C(Nc1ccc2nsnc2c1)N1CCCCCC1	39.6*	99.4	11.0	107.5*	i
COc1ccc(C=C2c3ccccc3C(=O)c3ccccc32)c(OC)c1	-42.8	5.1	.	-1.1	.
COc1cc(C(=O)NN=Cc2sccc2C)cc(OC)c1OC	.	.	10.1	.	.
COc1ccc(-c2cc3ccc(OCC(C)=O)cc3oc2=O)cc1OC	-53.2	15.5	-88.6	5.2	.
CCc1ccc(-c2ccc3nnc(SCC(=O)NCC4CCCO4)n3n2)cc1 (stereo not given)	58.5*	.	-41.9	-0.1	.
O=C(c1ccc2c(c1)[nH]c(=S)n1c3ccccc3nc21)N1CCN(c2ncccn2)CC1	-65.5	60.7*	1.3	0.6	.
COc1cc(C=NOCC(=O)Nc2cc(C)on2)ccc1OCc1ccccc1	.	.	-3.1	.	.
COc1ccc(C=NNC(=O)C[n+]2ccccc2)c(OC)c1	.	.	3.1	.	.
CC1CC(=O)c2c(cc3c(-c4c(O)cc(O)c5c(O)c6c(cc45)OC(C)CC6=O)c(O)cc(O)c3c2O)O1 (stereo not given)	5.9	?	21.5*	12.1	.
COc1ccc(CN2CC(C(=O)NCCc3ccccc3)CC2=O)cc1 (stereo not given)	-1.7	11.4	-2.0	17.1*	.
CN(N=Cc1ccc(O)cc1O)c1nc(-c2ccccc2)cc(-c2ccccc2)n1	.	.	4.3	.	.
COCc1cc(C)nc(OCC(=O)NN=Cc2ccc(O)cc2)c1C#N	.	.	4.1	.	.
COc1ccc(C=NOCC(=O)N2CC3(C)CC2CC(C)(C)C3)cc1 (stereo not given)	.	.	2.2	.	.
Cc1cc(N2CCN(C)CC2)nc2ccc(NC(=O)CCC(=O)NCc3ccco3)cc12	43.1*	15.5	-98.3	-0.2	i
CC1(C)Oc2ccc3ccc(=O)oc3c2CC1O (stereo not given)	55.3*	4.3	-170.7	0.5	.
Cc1nn(C)c2nc(-c3cccs3)cc(C(F)(F)F)c12	45.2*	-12.0	-67.2	3.7	i
Cc1cc(/C=C2\C(=O)NN(c3ccccc3)C2=O)c(C)n1-c1ccccc1O	9.1	60.4*	9.7	4.1	.
Cc1cccn2c(=O)c(C=NCc3ccccc3)c(NCCO)nc12	45.4*	-5.6	-130.3	1.7	+
COC(=O)[C@H](C)NC(=O)NCCC1=CCCCC1	1.1	10.4	8.0	-4.1	.
COc1ccc(NC(=O)C(c2ccncc2)n2c(=O)c(-c3ccccc3)nc3ccccc32)cc1 (stereo not given)	50.8*	.	.	.	i
CCc1ccccc1NC(=O)CSc1nc(C)c(C)o1	-5.6	6.0	-0.2	.	.
Cc1ccc2nc(NC(=O)c3ccco3)sc2c1	33.5	14.3	2.1	1.8	.
CC1SC(=NN=Cc2ccco2)N(Cc2ccc(F)cc2)C1=O (stereo not given)	.	.	4.5	.	.
COc1cccc(/C=C/C(=O)OCC(=O)Nc2ccccc2Sc2ccccc2)c1	43.7*	-6.0	0.3	-0.1	i
CC(=NNC(=O)C(=O)NN=C(C)c1cccc(O)c1)c1cccc(O)c1	.	.	3.0	.	.
c1ccc(-c2cc(N3CCOCC3)nc3ccccc23)cc1	46.5*	23.7	-89.0	-1.5	i
CCc1ccc2c(c1)C(=O)C[C@]1(CCC[C@H](C)C1)O2	26.2*	.	-6.5	-1.1	i

Compound activity from PubChem BioAssay.
